Hits are enriched below; roughly 3% of the tested compounds scored in any of these assays.
SIRT5 inh: sirtuin-5 (human) deacylase inhibition | inhibition, % at 15 µM | AID 652115 | 330,000 compounds, 1.1% hits | Q9NXA8 | Purified SirT5, succinyl-peptide AMC, trypsin-coupled fluorescence; in the data active means inhibition above about 15%
Target sequence (Q9NXA8 whole entry, looked up): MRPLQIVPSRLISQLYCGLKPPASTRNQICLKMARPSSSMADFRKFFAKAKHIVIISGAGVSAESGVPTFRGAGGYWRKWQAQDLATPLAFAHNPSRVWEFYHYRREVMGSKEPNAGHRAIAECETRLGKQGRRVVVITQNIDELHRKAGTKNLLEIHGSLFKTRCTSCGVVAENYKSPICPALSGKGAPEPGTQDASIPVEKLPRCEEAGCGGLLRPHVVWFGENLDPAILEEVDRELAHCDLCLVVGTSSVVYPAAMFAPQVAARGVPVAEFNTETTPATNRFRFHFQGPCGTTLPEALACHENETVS
Ecoli rRNA inh: inhibits bacterial ribosomal RNA function over humanized ribosomes. 350,000 compounds, 1.6% hits. E. coli WT GFP vs humanized-ribosome RFP mutants, fluorescence, 24 h; active compounds read low; DMSO median 0, no signal -100. AID 720706. GFP signal change (wild-type ribosome), % (concentration not given with the values);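 active means significant combined selectivity score with lowered wild-type GFP, culture density cut under 30%, mutant RFP and density less affected; inactive means any of these conditions unmet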
S100A4 MyoIIA: S100A4-myosin IIA interaction inhibition; S100A4/TAMRA-MyoIIA peptide fluorescence polarization; 360,000 compounds, 0.14% hits; P26447; inhibition, % at 10.7 µM;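 active means mean inhibition of at least 70% across replicates, with every replicate also reaching that level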
Target sequence (P26447 whole entry, looked up): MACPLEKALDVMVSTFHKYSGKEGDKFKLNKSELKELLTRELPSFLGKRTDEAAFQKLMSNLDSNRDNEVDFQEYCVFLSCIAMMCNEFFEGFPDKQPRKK
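Compound dosing: one dose per compound; test system: human S100A4 monomer with TAMRA-labelled myosin IIA peptide; probe or stimulus: TAMRA-labelled myosin IIA heavy-chain peptide probe, 5 nM; medium: HEPES buffer with Ca2+, pH 7.2; schedule: 5 min incubation before reading; benchmarks: neutral control DMSO, positive control TFP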
Statin myotox sup: protects C2C12 myotubes from simvastatin toxicity | ATP luminescence, 48 h; scaled: DMSO 0, geranylgeraniol control 100 | rescue of ATP level, % at 7.49 µM | 330,000 compounds, 0.78% hits;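 active means mean ATP rescue above about 67%, or every replicate alone reaching that limit, limit read from the data, passing the limit was not always enough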;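 further: myotubes were challenged with 10 µM simvastatin during compound exposure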
PGC1a acetyl inh: modulators of PGC1a acetylation; 350,000 compounds, 0.17% hits; inhibition, % at 15.6 µM; U2OS PGC1a acetylation, AlphaScreen anti-acetyl-lysine; with virally co-expressed GCN5 acetyltransferase; AID 651687;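 active means every replicate shows inhibition of at least 40%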;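 further: 0% = neutral control wells and 100% = positive control wells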
Cneo AK release: causes C. neoformans cell lysis. 360,000 compounds, 0.2% hits. lysis activity, % at 15 µM. adenylate kinase release luminescence, 4 h; normalised: neutral wells 0, clomiphene wells 100. AID 651654;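 active means mean lysis activity across replicates of at least 80%, whatever share of replicates individually reach that level; inactive means mean lysis activity below 80%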
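Test system: log-phase Cryptococcus neoformans yeast cells; Quantity: yeast cell density of 5 × 10^6 cells/mL; Buffer or medium: YPD; Doses: single compound concentration per well; Timing: 4 h at 37 °C static, read 1 h later; Measured by: AK luminescence; Read-out basis: lysis from increased AK signal; Control set: Clomiphene as positive control.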
* marks the source's active call; other numbers are inactive results; nt = no result shown; + = active, no number.

SMILES	SIRT5 inh	Ecoli rRNA inh	S100A4 MyoIIA	Statin myotox sup	PGC1a acetyl inh	Cneo AK release
CCN(CC)c1ccc2nc3ccc(N)cc3[n+](-c3ccccc3)c2c1	-2	0	+	-152	-29	-6
C[C@@H]1CN([C@H](C)CO)C(=O)c2cc(NS(=O)(=O)c3cccs3)ccc2O[C@@H](C)CCCCO[C@@H]1CN(C)C(=O)Cc1ccccc1	-5	-2	-1	nt	-3	-2
COc1ccc2c3c(n(C)c2c1)[C@@H](CO)N(CC1CCOCC1)CC31CCN(C(=O)Nc2ccccc2)CC1	nt	1	nt	nt	3	nt
COc1ccc(S(=O)(=O)N(C)C[C@@H]2OCCCC[C@@H](C)Oc3ccc(NS(=O)(=O)c4ccc(F)cc4)cc3C(=O)N([C@@H](C)CO)C[C@@H]2C)cc1	20*	-1	-2	7	-4	43
Oc1ccc(C[C@H]2CN([C@@H](Cc3ccccc3)CN3CCC[C@@H]3CN3C(=S)NC[C@@H]3Cc3ccccc3)C(=S)N2CC2CCCCC2)cc1	nt	22	-2	-1	5	1
O=C(Nc1ccc(N2CCN(Cc3ccccc3F)CC2)cc1)c1ccccc1[N+](=O)[O-]	-6	-26	-5	nt	-22	nt
CC(C)(O)c1ccc2c(c1)CCC1C(C)(C(=O)O)CCCC21C (centres undefined)	0	2	3	0	1	3
COc1ccccc1N1CCN(C(=O)C(=O)N/N=C/c2cccc(O)c2)CC1	nt	nt	nt	96*	7	-1
O=C(NC1CCCC1)C(c1ccsc1)N(Cc1ccccc1)C(=O)Cc1cccs1 (centres undefined)	nt	nt	nt	22	-5	-1
CC(SC(C)C(=O)NN=Cc1ccc(F)cc1)C(=O)NN=Cc1ccc(F)cc1 (centres undefined)	-2	6	3	122*	3	3
C[C@@H]1CN([C@H](C)CO)C(=O)c2cc(C3=CCCCC3)cnc2O[C@@H]1CN(C)C(=O)c1ccccn1	6	0	9	106*	-5	-5
O=C(Nc1ccc2c(c1)OCCO2)C(c1ccnc2ccccc12)N1CCN(c2ccc(C(F)(F)F)cn2)CC1 (centres undefined)	-2	17	1	12	-16	-17
O=[N+]([O-])c1ccccc1N/N=C1\CC2CC=CC12 (centres undefined)	13	-29*	-1	nt	nt	nt
Oc1ccc(C[C@H]2CNC(=S)N2CC2CCCN2C[C@H](Cc2ccc(O)cc2)N2C[C@H](Cc3ccc(O)cc3)N(CC3CCCCCC3)C2=S)cc1 (some centres undefined)	17*	0	-1	-13	-19	5
CCCC(=O)Nc1ccc2c(c1)C(=O)N(C)C[C@@H](OC)[C@H](C)CN(C(=O)Cc1cccnc1)[C@H](C)CO2	0	2	5	7	1	4
CN1C(=O)C(CC(=O)NCCc2ccccc2)N(NC(=O)c2ccc(Cl)cc2)C1=S (centres undefined)	-3	4	0	5	0	1
CCC(CO)NC(=O)c1ccccc1C(F)(F)F (centres undefined)	23*	7	26	nt	4	nt
CCNC(=O)Nc1ccc2c(c1)C(=O)N(C)[C@H]1CC[C@@H](CC(=O)Nc3ccccc3)O[C@@H]1CO2	-4	1	-10	4	3	-4
O=S(=O)(c1ccccc1)N1CC2(C1)[C@H](c1ccccc1)[C@@H](CO)N2CC1CCOCC1	-2	-2	-6	nt	0	nt
CN1C(=O)c2cc(NC(=O)Nc3ccccc3)ccc2OC[C@@H]2O[C@H](CC(=O)O)CC[C@@H]21	-6	1	nt	-17	nt	0
COc1ccc(C#Cc2ccc3c(c2)O[C@H](CN(C)C(=O)Nc2cccc(OC)c2)[C@H](C)CN([C@@H](C)CO)S3(=O)=O)cc1	1	3	-3	73*	-2	86*
COc1ccc(CN(C)C[C@@H]2Oc3ccc(NC(=O)Cn4cnnn4)cc3CC(=O)N([C@@H](C)CO)C[C@@H]2C)cc1	-2	3	10	-2	0	-3
COc1ccc(NC(=O)Nc2ccc3c(c2)C(=O)N([C@@H](C)CO)C[C@H](C)[C@H](CN(C)C(=O)Nc2ccccc2)O3)cc1	-3	4	4	-13	2	-1
OCCCc1cn(-c2ccccc2)c2ccccc12	-1	-39*	21	nt	nt	nt
Cc1cc(CNC(=O)c2cc(COc3c(F)cccc3F)on2)nn1C	1	-19	2	nt	nt	nt
CCOC(=O)c1cncc(NC(=O)c2ccccc2)c1	nt	nt	nt	95*	-2	-3
O=C(C[n+]1ccccc1)N/N=C/c1ccc(F)cc1	112*	20	0	nt	9	nt
CC1CCCCN1C(=O)CN(C)S(=O)(=O)c1cccc2nsnc12 (centres undefined)	1	13	-5	12	42*	6
